According to ChEMBL document CHEMBL3856229, “Hybrid Antibiotic Overcomes Resistance in P. aeruginosa by Enhancing Outer Membrane Penetration and Reducing Efflux” (J Med Chem, 2016):
pIC50: −log10 of the molar value. In brackets after ≈: the same amount, converted by molar mass.

How the values were obtained:
Pseudomonas aeruginosa [1] = assay: Antibacterial activity against multidrug-resistant/tobramycin-susceptible Pseudomonas aeruginosa isolate 86052; format: functional
Staphylococcus aureus [2] = assay: Antibacterial activity against Staphylococcus aureus ATCC 29213 after 24 hrs by microtitre broth dilution method; format: functional; details: ATCC 29213, 24 h
Staphylococcus aureus [3] = assay: Antibacterial activity against methicillin-resistant Staphylococcus aureus ATCC 33592 after 24 hrs by microtitre broth dilution method; format: functional; details: ATCC 33592, 24 h
[4] = tested on: Staphylococcus epidermidis; assay: Antibacterial activity against methicillin-susceptible Staphylococcus epidermidis isolate CANWARD-2008 81388 after 24 hrs by microtitre broth dilution method; format: functional; details: isolate CANWARD-2008 81388, 24 h
[5] = tested on: Staphylococcus epidermidis; assay: Antibacterial activity against methicillin-resistant Staphylococcus epidermidis isolate CAN-ICU 61589 after 24 hrs by microtitre broth dilution method; format: functional; details: isolate CAN-ICU 61589, 24 h
Enterococcus faecalis = assay: Antibacterial activity against Enterococcus faecalis ATCC 29212 after 24 hrs by microtitre broth dilution method; format: functional; details: ATCC 29212, 24 h
Enterococcus faecium = assay: Antibacterial activity against Enterococcus faecium ATCC 27270 after 24 hrs by microtitre broth dilution method; format: functional; details: ATCC 27270, 24 h
Streptococcus pneumoniae = assay: Antibacterial activity against Streptococcus pneumoniae ATCC 49619 after 24 hrs by microtitre broth dilution method; format: functional; details: ATCC 49619, 24 h
Escherichia coli [6] = assay: Antibacterial activity against gentamicin-resistant Escherichia coli isolate CAN-ICU 61714 after 24 hrs by microtitre broth dilution method; format: functional; details: isolate CAN-ICU 61714, 24 h
Escherichia coli [7] = assay: Antibacterial activity against amikacin-resistant Escherichia coli isolate CAN-ICU 63074 after 24 hrs by microtitre broth dilution method; format: functional; details: isolate CAN-ICU 63074, 24 h
Escherichia coli [8] = assay: Antibacterial activity against gentamicin/tobramycin/ciprofloxacin-resistant Escherichia coli isolate CANWARD-2011 97615 harboring AAC3-2A after 24 hrs by microtitre broth dilution method; format: functional; details: isolate CANWARD-2011 97615, 24 h
Pseudomonas aeruginosa [9] = assay: Antibacterial activity against Pseudomonas aeruginosa ATCC 27853 after 24 hrs by microtitre broth dilution method; format: functional; details: ATCC 27853, 24 h
Pseudomonas aeruginosa [10] = assay: Antibacterial activity against gentamicin-resistant Pseudomonas aeruginosa isolate CAN-ICU 62308 after 24 hrs by microtitre broth dilution method; format: functional; details: isolate CAN-ICU 62308, 24 h
Pseudomonas aeruginosa [11] = assay: Antibacterial activity against gentamicin/tobramycin-resistant Pseudomonas aeruginosa isolate CANWARD-2011 96846 after 24 hrs by microtitre broth dilution method; format: functional; details: isolate CANWARD-2011 96846, 24 h
[12] = tested on: Stenotrophomonas maltophilia; assay: Antibacterial activity against Stenotrophomonas maltophilia isolate CAN-ICU 62584 after 24 hrs by microtitre broth dilution method; format: functional; details: isolate CAN-ICU 62584, 24 h
Acinetobacter baumannii = assay: Antibacterial activity against Acinetobacter baumannii isolate CAN-ICU 63169 after 24 hrs by microtitre broth dilution method; format: functional; details: isolate CAN-ICU 63169, 24 h
Klebsiella pneumoniae = assay: Antibacterial activity against Klebsiella pneumoniae ATCC 13883 after 24 hrs by microtitre broth dilution method; format: functional; details: ATCC 13883, 24 h
Pseudomonas aeruginosa [13] = assay: Antibacterial activity against multidrug/extremely drug-resistant/colistin-susceptible Pseudomonas aeruginosa isolate 100036; format: functional
Pseudomonas aeruginosa [14] = assay: Antibacterial activity against multidrug/extremely drug-resistant/colistin-susceptible Pseudomonas aeruginosa isolate 101885; format: functional
Pseudomonas aeruginosa [15] = assay: Antibacterial activity against multidrug/extremely drug-resistant/colistin-susceptible Pseudomonas aeruginosa isolate 259-96918; format: functional
Pseudomonas aeruginosa [16] = assay: Antibacterial activity against multidrug/extremely drug-resistant/colistin-susceptible Pseudomonas aeruginosa isolate 260-97103; format: functional
Pseudomonas aeruginosa [17] = assay: Antibacterial activity against multidrug/extremely drug-resistant/colistin-susceptible Pseudomonas aeruginosa isolate 262-101856; format: functional
Pseudomonas aeruginosa [18] = assay: Antibacterial activity against multidrug/extremely drug-resistant/colistin-susceptible Pseudomonas aeruginosa isolate 264-104354; format: functional
Pseudomonas aeruginosa [19] = assay: Antibacterial activity against pandrug-resistant Pseudomonas aeruginosa isolate 91433; format: functional
Pseudomonas aeruginosa [20] = assay: Antibacterial activity against pandrug-resistant Pseudomonas aeruginosa isolate 101243; format: functional
Pseudomonas aeruginosa [21] = assay: Antibacterial activity against Pseudomonas aeruginosa PAO1; format: functional
Pseudomonas aeruginosa [22] = assay: Antibacterial activity against multidrug-resistant/tobramycin-susceptible Pseudomonas aeruginosa isolate 86053; format: functional
Pseudomonas aeruginosa [23] = assay: Antibacterial activity against multidrug-resistant/tobramycin-susceptible Pseudomonas aeruginosa isolate 86067; format: functional
Pseudomonas aeruginosa [24] = assay: Antibacterial activity against multidrug-resistant/tobramycin-susceptible Pseudomonas aeruginosa isolate 86079; format: functional
Pseudomonas aeruginosa [25] = assay: Antibacterial activity against multidrug-resistant/tobramycin-susceptible Pseudomonas aeruginosa isolate 86141; format: functional
Pseudomonas aeruginosa [26] = assay: Antibacterial activity against multidrug-resistant/tobramycin-susceptible Pseudomonas aeruginosa isolate 92014; format: functional
Pseudomonas aeruginosa [27] = assay: Antibacterial activity against multidrug-resistant/tobramycin-susceptible Pseudomonas aeruginosa isolate 108590; format: functional
Pseudomonas aeruginosa [28] = assay: Antibacterial activity against multidrug-resistant/tobramycin-susceptible Pseudomonas aeruginosa isolate 79199; format: functional
Pseudomonas aeruginosa [29] = assay: Antibacterial activity against multidrug-resistant/tobramycin-susceptible Pseudomonas aeruginosa isolate 80621; format: functional
Pseudomonas aeruginosa [30] = assay: Antibacterial activity against multidrug-resistant/tobramycin-susceptible Pseudomonas aeruginosa isolate 83182; format: functional
Pseudomonas aeruginosa [31] = assay: Antibacterial activity against multidrug-resistant/tobramycin-susceptible Pseudomonas aeruginosa isolate 84745; format: functional
Pseudomonas aeruginosa [32] = assay: Antibacterial activity against multidrug-resistant/tobramycin-susceptible Pseudomonas aeruginosa isolate 85322; format: functional
Escherichia coli [33] = assay: Antibacterial activity against Escherichia coli ATCC 25922 after 24 hrs by microtitre broth dilution method; format: functional; details: ATCC 25922, 24 h
Pseudomonas aeruginosa [34] = assay: Antibacterial activity against extremely drug-resistant Pseudomonas aeruginosa isolate 104354 infected in Galleria mellonella assessed as larvae survival at 50 mg/kg administered as single dose measured after 24 hrs (reference value: 27 %); format: functional; details: isolate 104354, 24 h
Procedure, shortened: (§1)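 Galleria mellonella larvae were infected with 10^6 CFU of XDR P. aeruginosa #104354, resistant to all antipseudomonal classes except colistin. A single injected drug dose was given 2 h post-infection: 50 mg/kg with survival read at 24 h, or 75 mg/kg with survival read at 96 h. Controls were infected untreated larvae and PBS-injected larvae. Two independent experiments of 15 larvae each (n = 30).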

Pseudomonas aeruginosa [35] = assay: Antibacterial activity against extremely drug-resistant Pseudomonas aeruginosa isolate 104354 infected in Galleria mellonella assessed as larvae survival at 75 mg/kg administered as single dose measured after 96 hrs; format: functional; details: isolate 104354, 96 h; procedure, shortened: as §1
Pseudomonas aeruginosa [36] = assay: Antimicrobial activity against Pseudomonas aeruginosa PAO200; format: functional
Procedure, shortened: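 MIC (µg/mL) determined in PAO200, a PAO1-derived MexAB-OprM deletion strain used to assess efflux effects.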

Pseudomonas aeruginosa [37] = assay: Antimicrobial activity against Pseudomonas aeruginosa PAO750; format: functional
Procedure, shortened: (§2)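 MICs were measured in PAO1 and in PAO750. PAO750 is a PAO1 derivative lacking the MexAB-OprM, MexCD-OprJ, MexEF-OprN, MexJK and MexXY efflux pumps and the outer membrane protein OpmH.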

[38] = Selectivity ratio of MIC for Pseudomonas aeruginosa PAO1 to MIC for Pseudomonas aeruginosa PAO750; format: functional; procedure, shortened: as §2
[39] = Inhibition of Pseudomonas aeruginosa DNA gyrase A assessed as inhibition of DNA supercoiling using PBR322 DNA as substrate after 30 mins by SYBR Gold staining based agarose gel electrophoresis
Pseudomonas aeruginosa [40] = assay: Ratio of MIC for Pseudomonas aeruginosa PAO1 after 25 serial passages to MIC for Pseudomonas aeruginosa PAO1 prior to 25 serial passages; format: functional
Procedure, shortened: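 P. aeruginosa PAO1 exposed to sub-inhibitory (0.5 x MIC) drug over successive subcultures as a resistance-selection procedure. MIC compared after versus before passaging.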

## COc1c(N2C[C@@H]3CCCN[C@@H]3C2)c(F)cc2c(=O)c(C(=O)O)cn(C3CC3)c12 [MOXIFLOXACIN]
Pseudomonas aeruginosa [1]
  MIC: > 16 µg/mL
Staphylococcus aureus [2]
  MIC: ≤ 0.25 µg/mL
Staphylococcus aureus [3]
  MIC: ≤ 0.25 µg/mL
[4]
  MIC: ≤ 0.25 µg/mL
[5]
  MIC: 64 µg/mL (≈ 159 µM)
Enterococcus faecalis
  MIC: ≤ 0.25 µg/mL
Enterococcus faecium
  MIC: 2 µg/mL (≈ 4.98 µM)
Streptococcus pneumoniae
  MIC: ≤ 0.25 µg/mL
Escherichia coli [6]
  MIC: 0.5 µg/mL (≈ 1.25 µM)
Escherichia coli [7]
  MIC: 1 µg/mL (≈ 2.49 µM)
Escherichia coli [8]
  MIC: 32 µg/mL (≈ 79.7 µM)
Pseudomonas aeruginosa [9]
  MIC: 4 µg/mL (≈ 9.96 µM)
Pseudomonas aeruginosa [10]
  MIC: 16 µg/mL (≈ 39.9 µM)
Pseudomonas aeruginosa [11]
  MIC: 16 µg/mL (≈ 39.9 µM)
[12]
  MIC: 4 µg/mL (≈ 9.96 µM)
Acinetobacter baumannii
  MIC: 1 µg/mL (≈ 2.49 µM)
Klebsiella pneumoniae
  MIC: ≤ 0.25 µg/mL
Pseudomonas aeruginosa [13]
  MIC: 128 µg/mL (≈ 319 µM)
Pseudomonas aeruginosa [14]
  MIC: 128 µg/mL (≈ 319 µM)
Pseudomonas aeruginosa [15]
  MIC: 512 µg/mL (≈ 1280 µM)
Pseudomonas aeruginosa [16]
  MIC: 32 to 64 µg/mL (≈ 79.7 to 159 µM)
Pseudomonas aeruginosa [17]
  MIC: 64 to 128 µg/mL (≈ 159 to 319 µM)
Pseudomonas aeruginosa [18]
  MIC: 32 to 64 µg/mL (≈ 79.7 to 159 µM)
Pseudomonas aeruginosa [19]
  MIC: 8 to 16 µg/mL (≈ 19.9 to 39.9 µM)
Pseudomonas aeruginosa [20]
  MIC: 8 µg/mL (≈ 19.9 µM)
Pseudomonas aeruginosa [21]
  MIC: 1 µg/mL (≈ 2.49 µM)
Pseudomonas aeruginosa [22]
  MIC: 16 µg/mL (≈ 39.9 µM)
Pseudomonas aeruginosa [23]
  MIC: 16 µg/mL (≈ 39.9 µM)
Pseudomonas aeruginosa [24]
  MIC: > 16 µg/mL
Pseudomonas aeruginosa [25]
  MIC: > 16 µg/mL
Pseudomonas aeruginosa [26]
  MIC: 16 µg/mL (≈ 39.9 µM)
Pseudomonas aeruginosa [27]
  MIC: 16 µg/mL (≈ 39.9 µM)
Pseudomonas aeruginosa [28]
  MIC: > 16 µg/mL
Pseudomonas aeruginosa [29]
  MIC: 8 µg/mL (≈ 19.9 µM)
Pseudomonas aeruginosa [30]
  MIC: 16 µg/mL (≈ 39.9 µM)
Pseudomonas aeruginosa [31]
  MIC: 16 µg/mL (≈ 39.9 µM)
Pseudomonas aeruginosa [32]
  MIC: 8 µg/mL (≈ 19.9 µM)
Escherichia coli [33]
  MIC: ≤ 0.25 µg/mL
Pseudomonas aeruginosa [34]
  survival at 50 mg/kg: 27%
Pseudomonas aeruginosa [35]
  survival at 75 mg/kg: 7%
Pseudomonas aeruginosa [36]
  MIC: 0.25 µg/mL (≈ 0.623 µM)
Pseudomonas aeruginosa [37]
  MIC: 0.0078 µg/mL (≈ 0.0194 µM)
[38]
  Selectivity ratio: 128
[39]
  pIC50: 5.59
Pseudomonas aeruginosa [40]
  Ratio: 16
